{
  "source": "ChEMBL document CHEMBL4033653",
  "about": "“Effect of 1,2,3-triazole salts, non-classical bioisosteres of miltefosine, on Leishmania amazonensis” (Bioorg Med Chem, 2017)",
  "key": {"Leishmania amazonensis [1]": {"tested_on": "Leishmania amazonensis", "test": "Induction of apoptosis in Leishmania amazonensis IFLA/BR/1967/PH8 promastigotes assessed as necrotic population at 20 uM after 24 hrs by Annexin V-FITC/PI staining based flow cytometric analysis (reference value: 0.03%)", "format": "functional", "in_short": "(§1)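 Exponential-phase WT promastigotes (1x10^7 cells/mL) cultured 24 h at 25 °C; stained annexin V-FITC plus PI, flow cytometry with 10,000 events gated on parasites; quadrant percentages; three independent experiments.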"}, "Leishmania amazonensis [2]": {"tested_on": "Leishmania amazonensis", "test": "Induction of ROS accumulation in Leishmania amazonensis IFLA/BR/1967/PH8 promastigotes at 20 uM after 72 hrs by H2DCFDA staining-based fluorometric analysis relative to control", "format": "functional", "in_short": "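WT exponential-phase promastigotes treated at 25 °C; adjusted to 2x10^7 cells in PBS, loaded with H2DCFDA 30 min dark at room temperature; fluorescence 485/528 nm versus untreated; three independent experiments.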"}, "Leishmania amazonensis [3]": {"tested_on": "Leishmania amazonensis", "test": "Induction of autophagy in Leishmania amazonensis IFLA/BR/1967/PH8 promastigotes at 20 uM after 24 hrs by MDC staining-based fluorometric analysis relative to control", "format": "functional", "in_short": "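Exponential WT promastigotes (1x10^7 cells/mL) treated 24 h at 25 °C; washed, adjusted to 10x10^6 cells/mL, 100 µM monodansylcadaverine 1 h dark at 25 °C; fluorescence 335/460 nm versus untreated; three independent experiments.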"}, "Leishmania amazonensis [4]": {"tested_on": "Leishmania amazonensis", "test": "Induction of mitochondrial membrane potential loss in Leishmania amazonensis IFLA/BR/1967/PH8 promastigotes at 10 uM after 24 hrs by JC-1 staining-based spectrofluorometric analysis relative to control", "format": "functional", "in_short": "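Exponential WT promastigotes (1x10^7 cells/mL) treated 24 h at 25 °C; washed, JC-1 loaded, read at 485/528 and 540/600 nm; Δψm as 600/528 ratio, untreated = 100%; FCCP 20.0 µM for 30 min as positive control; three experiments in triplicate.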"}, "Leishmania amazonensis [5]": {"tested_on": "Leishmania amazonensis", "test": "Antileishmanial activity against Leishmania amazonensis IFLA/BR/1967/PH8 amastigotes transfected with red fluorescent protein infected in murine macrophages after 72 hrs by fluorometric analysis", "format": "functional", "settings": "IFLA/BR/1967/PH8, 72 h", "in_short": "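Infected murine macrophages treated 0.78-100.0 µM for 72 h; fluorescence read at 540/600 nm for RFP parasites (PH8) and 485/528 nm for GFP parasites (Josefa strain); IC50 from three independent experiments in duplicate.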"}, "Leishmania amazonensis [6]": {"tested_on": "Leishmania amazonensis", "test": "Antileishmanial activity against Leishmania amazonensis WHOM/BR/75/Josefa promastigotes transfected with green fluorescent protein after 72 hrs by MTT assay", "format": "functional"}, "[7]": {"test": "Selectivity index, ratio of CC50 for mouse peritoneal macrophages to IC50 for Leishmania amazonensis WHOM/BR/75/Josefa amastigotes transfected with green fluorescent protein", "in_short": "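SI = CC50 for mouse peritoneal macrophages / GFP amastigote IC50. […] IC50: macrophages infected with GFP-expressing Josefa-strain parasites, treated with 0.78–100.0 µM for 72 h; fluorescence read at 485 nm excitation/528 nm emission. Three experiments in duplicate.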"}, "Leishmania amazonensis [8]": {"tested_on": "Leishmania amazonensis", "test": "Antileishmanial activity against Leishmania amazonensis IFLA/BR/1967/PH8 promastigotes transfected with red fluorescent protein after 72 hrs by MTT assay", "format": "functional", "settings": "IFLA/BR/1967/PH8, 72 h"}, "Leishmania amazonensis [9]": {"tested_on": "Leishmania amazonensis", "test": "Induction of apoptosis in Leishmania amazonensis IFLA/BR/1967/PH8 promastigotes assessed as early apoptotic population at 10 uM after 24 hrs by Annexin V-FITC/PI staining based flow cytometric analysis (reference value: 5.29%)", "format": "functional", "in_short": "as §1"}, "Leishmania amazonensis [10]": {"tested_on": "Leishmania amazonensis", "test": "Antileishmanial activity against Leishmania amazonensis IFLA/BR/1967/PH8 amastigotes infected in murine macrophages at 1.8 uM incubated for 72 hrs followed by compound washout measured after 72 hrs by microscopic method relative to control", "format": "functional", "settings": "IFLA/BR/1967/PH8, 72 h", "in_short": "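Macrophages infected with WT PH8 parasites treated 72 h at 33 °C, 5% CO2; washed twice in PBS, then held in drug-free Warren's medium + 10% serum at 25 °C for 72 h; viable promastigotes counted microscopically versus untreated; three independent experiments in duplicate.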"}, "[11]": {"test": "Cytotoxicity against mouse peritoneal macrophages after 72 hrs by MTT assay", "format": "cell-based, Peritoneal macrophage", "settings": "peritoneal macrophages"}, "Leishmania amazonensis [12]": {"tested_on": "Leishmania amazonensis", "test": "Induction of lipid inclusions in Leishmania amazonensis IFLA/BR/1967/PH8 promastigotes at 10 uM after 24 hrs by Nile Red satining-based spectrofluorometric analysis relative to control", "format": "functional", "in_short": "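WT (PH8) promastigotes at 1x10^7 cells/mL in exponential phase, cultured 24 h at 25 °C with or without 2.5–20.0 µM. Parasites incubated with Nile Red, then fluorescence measured spectrofluorometrically. Reported as arbitrary fluorescence units versus untreated parasites, mean of three experiments run in triplicate.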"}, "Leishmania amazonensis [13]": {"tested_on": "Leishmania amazonensis", "test": "Induction of ROS accumulation in Leishmania amazonensis IFLA/BR/1967/PH8 promastigotes at 2.5 uM after 72 hrs by H2DCFDA staining-based fluorometric analysis relative to control", "format": "functional", "in_short": "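WT (PH8) promastigotes in exponential phase, untreated or exposed to 2.5–20.0 µM at 25 °C. Cells adjusted to 2x10^7 promastigotes in PBS, then loaded with H2DCFDA for 30 min in the dark at room temperature. Fluorescence read at ex 485/em 528 nm. Positive control was miltefosine 22.0 µM. Reported as arbitrary fluorescence units, mean of three independent experiments.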"}, "Leishmania amazonensis [14]": {"tested_on": "Leishmania amazonensis", "test": "Induction of apoptosis in Leishmania amazonensis IFLA/BR/1967/PH8 promastigotes assessed as late apoptotic population at 5 uM after 24 hrs by Annexin V-FITC/PI staining based flow cytometric analysis (reference value: 2.62%)", "format": "functional", "in_short": "as §1"}, "Leishmania amazonensis [15]": {"tested_on": "Leishmania amazonensis", "test": "Induction of apoptosis in Leishmania amazonensis IFLA/BR/1967/PH8 promastigotes assessed as necrotic population at 5 uM after 24 hrs by Annexin V-FITC/PI staining based flow cytometric analysis (reference value: 0.03%)", "format": "functional", "in_short": "as §1"}},
  "data": [
    {"smiles": "CC(=O)[O-].CCCCCCCCCCn1cc(CO)[n+](C)n1", "values": [
      {"measurement": "Activity", "setting": "Leishmania amazonensis [1]", "value": 3.97, "unit": "%"},
      {"measurement": "Activity", "setting": "Leishmania amazonensis [2]", "value": 75.5, "unit": "%"},
      {"measurement": "Activity", "setting": "Leishmania amazonensis [3]", "value": 49.8, "unit": "%"},
      {"measurement": "Activity", "setting": "Leishmania amazonensis [4]", "value": 32.5, "unit": "%"},
      {"measurement": "IC50", "setting": "Leishmania amazonensis [5]", "value": 1, "unit": "µM"},
      {"measurement": "IC50", "setting": "Leishmania amazonensis [6]", "value": 3.3, "unit": "µM"},
      {"measurement": "Ratio CC50/IC50", "setting": "[7]", "value": 144.9},
      {"measurement": "IC50", "setting": "Leishmania amazonensis [8]", "value": 15.6, "unit": "µM"},
      {"measurement": "Activity", "setting": "Leishmania amazonensis [9]", "value": 28.56, "unit": "%"},
      {"measurement": "inhibition at 1.8 µM", "setting": "Leishmania amazonensis [10]", "value": 69, "unit": "%"},
      {"measurement": "CC50 at 72 h", "setting": "[11]", "value": 116, "unit": "µM"},
      {"measurement": "fold change (FC)", "setting": "Leishmania amazonensis [12]", "value": 1.9},
      {"measurement": "Activity", "setting": "Leishmania amazonensis [13]", "value": 38.4, "unit": "%"},
      {"measurement": "Activity", "setting": "Leishmania amazonensis [14]", "value": 1.58, "unit": "%"},
      {"measurement": "Activity", "setting": "Leishmania amazonensis [15]", "value": 0.3, "unit": "%"}
    ]}
  ]
}
